A selection: hits, their analogues and other compounds. The true share with any hit is near 8.9%.
Dynein cargo inh = dynein cargo transport inhibition; 3617.4 mouse cells, GR-EGFP nuclear translocation imaging; test concentration mostly 20 µM; stimulated with dexamethasone, 1 µM; hits give low values; z-score, hits read low; 220,000 compounds, 0.47% hits; AID 1381;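 active = plate z-score of nuclear minus cytoplasmic receptor signal below a set negative limit, without overly bright fluorescence or cell loss, cut at about -3.5 in these data, passing the limit was not always enough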;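 note: z-score of nuclear minus cytoplasmic ring GR-EGFP intensity difference per well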
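Medium: Induction medium lacking tetracycline, stripped serum | Probe or stimulus: 1.0 µM final dexamethasone stimulus | Schedule: 48 h induction, then 1 h compound, then 30 min agonist, 37 °C | Signal: Automated 10x imaging of fixed Hoechst-stained cells | Evaluation: Per-cell GR-EGFP intensity, nucleus versus surrounding cytoplasmic ring, well-averaged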
HSV replic up = HSV replication enhancement; HSV replication augmentation in cells, fold increase; maximum fold increase; 220,000 compounds, 0.005% hits; AID 1956; in the data active = maximum fold increase above about 1.5; inconclusive = no clear call, values can overlap the other calls; tested in PC3 cells
MT stabilizer = microtubule stabilization, imaging screen. HeLa tubulin immunostaining HCS, 24 h; share of cells brighter than vehicle mean+2SD. % tubulin-high responders, % at 10 µM. 200,000 compounds, 0.83% hits. AID 2205;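 active = plate Z-score above 3 for both tubulin-high and condensed-nucleus cell shares, with cell loss under 80%, at 10 µM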;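 note: anti alpha tubulin signal scored within the nucleus-defined area of each cell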
L major viab = Leishmania major promastigote growth inhibition; inhibition, % at 10 µM; 200,000 compounds, 9% hits; Leishmania major promastigotes, resazurin fluorescence viability; AID 1063; in the data active = inhibition above about 50%;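 note: promastigotes grown with compound for 44 hours at 28 °C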
b-catenin transl = modulators of beta-catenin nuclear translocation; nuclear translocation activity, % at 5 µM; HeLa beta-catenin nuclear translocation, immunofluorescence imaging; 190,000 compounds, 0.3% hits;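 active = nuclear translocation activity above 50% at 5 µM, with a well cell count of 50 or more; inconclusive = wells under 50 cells across six images, flagged as toxic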;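 note: per-cell ratio of nuclear to cytoplasmic median beta-catenin stain intensity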
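System: Human HeLa cells, endogenous beta-catenin | Compound dosing: 5 µM primary, 0.02–20 µM confirmation | Timing: 24 h compound exposure at 37°C, 5% CO2 | Measured by: Fluorescence imaging of beta-catenin antibody stain plus DAPI | Read-out basis: % activation of per-cell nuclear versus cytoplasmic median beta-catenin signal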
Large screens that a line does not name were inactive.

N#C/C(=C\c1cccc([N+](=O)[O-])c1)c1ccccn1	none
O=C(CC1C(=O)NCCN1Cc1ccc(Cl)c(F)c1)NCCc1cccnc1 (centres undefined)	none (no result: MT stabilizer, L major viab)
O=C(COc1ccc(Br)cc1)N1CCc2ccccc2C1	none
O=S(=O)(c1ccc(Cl)cc1)N1CCN(Cc2ccc(O)c3ncccc23)CC1	L major viab 98
Cc1nn(-c2ccccc2)c2sc(C(=O)NC3CC3)cc12	none
COc1cc([C@@H]2c3cc4c(cc3[C@@H](O)[C@@H](CO)[C@@H]2CO)OCO4)cc(OC)c1O[Si](C)(C)C(C)(C)C	none (no result: MT stabilizer, L major viab)
Cc1cc(NCCCN2CCOCC2)n2nc(C)c(-c3ccc(F)cc3)c2n1	L major viab 91
CC(C)C[C@H](NC(=O)OC(C)(C)C)c1nnc(SCc2ccccc2)o1	L major viab 85
O=C(Nc1ccon1)c1ccc(Cl)s1	none
C/C(CC(=O)NCc1ccco1)=N\NC(=O)COc1ccc(Cl)cc1Cl	b-catenin transl 59
Cc1cc(C(=O)c2ccc(C(C)(C)C)cc2)c(NC(=O)CCl)s1	L major viab 96.3
CC(C)(C)C(=O)OCCNc1nc(-c2ccccc2)nc2ccccc12	L major viab 54
Cc1cc(NC(=S)Nc2cccnc2)ccc1Br	none
Cc1ccccc1NC(=S)NCCc1c[nH]c2ccccc12	L major viab 81
N#CC1=C(N)NC(SCC(=O)Nc2ccccc2)=C(C#N)C12CCCCC2	L major viab 76.7
C=CCNC(=O)C(=O)NCCOc1ccccc1Cl	MT stabilizer 23
CCSc1ncc(/C=N/Nc2ccc(F)cc2)n1C	L major viab 68.7
O=C(/C=C/c1ccc([N+](=O)[O-])cc1)NCc1ccccn1	none (no result: b-catenin transl)
COc1ccc(OC)c(NC(=O)/C=C/c2ccccc2[N+](=O)[O-])c1	none
CCC1CCCCN1S(=O)(=O)c1ccccc1[N+](=O)[O-] (centres undefined)	none
Cc1ccc(C=Nc2ccccc2C(N)=O)s1	MT stabilizer 22
Cc1cc(Cl)c(OCCCN2CCCCC2)c(Br)c1	L major viab 97 (no result: HSV replic up)
CN(/N=C/c1ccncc1)C1=NS(=O)(=O)c2ccccc21	none
COc1ccc2nc(Nc3ccc4c(c3)OCO4)sc2c1	none
CC(C)c1nc2sc3c(c2c(=O)o1)CCCC3	none
CN(c1ccccc1)S(=O)(=O)c1ccc(C(=O)N2CCc3ccccc3C2)cc1	L major viab 96
O=S(=O)(c1ccc(-n2cnnn2)cc1)N(C1CCCCC1)C1CCCCC1	none
Cc1cc(CSc2ccccc2)ccc1NC(=O)c1ccc(CN2CCOCC2)cc1	L major viab 62.9
O=C(COc1ccc2ccc(=O)oc2c1)N1CCN(c2ccccc2)CC1	L major viab 69
COc1ccc(NC(=O)c2cc(-c3ccco3)nc3ccccc23)cc1S(=O)(=O)N1CCOCC1	none (no result: MT stabilizer, L major viab)
COc1ccc(CC(=O)Nc2cc(S(=O)(=O)N3CCCCC3)ccc2C)cc1OC	none
Cc1cnc(C(=O)N2CCc3c([nH]c4ccccc34)C2c2ccc(F)cc2)cn1 (centres undefined)	none
c1ccc(CNc2nc(-c3cccs3)nc3ccccc23)nc1	L major viab 78
COc1ccc(OC)c(-c2csc(NC(=O)c3ccc(OCC4CCCO4)cc3)n2)c1 (centres undefined)	none
COc1cc(OC)cc(C(=O)NNC(=O)c2ccccn2)c1	L major viab 93
Cc1cccc(NC(=O)CCN2CCN(C/C=C/c3ccccc3)CC2)c1	L major viab 91 (no result: b-catenin transl)
CCNc1nc(NCC)nc(N/N=C/c2ccc([N+](=O)[O-])o2)n1	L major viab 98
O=C(CSc1nc2ccsc2c(=O)n1CC1CCC(C(=O)O)CC1)c1ccc(Cl)cc1 (centres undefined)	none
CN1CCN(c2nc(-c3ccccc3)c3cc(Cl)ccc3n2)CC1	L major viab 86
COc1ccc(CN2CCN(C(=O)c3ccco3)CC2)cc1OCc1ccccc1	L major viab 87
CCc1ccc(N2C(=O)Nc3ccccc3C2(O)C(=O)N2CCN(c3ccccn3)CC2)cc1 (centres undefined)	L major viab 69
COc1ccccc1NS(=O)(=O)c1ccc(N2CCOCC2)c(NC(=O)c2ccco2)c1	L major viab 69
Cc1c(NC(=S)N/N=C/c2cc([N+](=O)[O-])ccc2O)c(=O)n(-c2ccccc2)n1C	none (no result: MT stabilizer, L major viab)

Bioassay records from PubChem.
